T cruzi growth-1: T. cruzi proliferation inhibition; 5.9% of 77,000 active; T. cruzi beta-gal in NIH3T3, GalScreen luminescence, 90 h; inhibition, % at 8.34 µM; AID 624255;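 active means mean inhibition above about 93%, with at least 55% of replicates each passing it, limit read from the data, passing the limit was not always enough; inconclusive means only one of those two conditions holds; inactive means neither condition holds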
IDH1 R132H inh: blocks human IDH1 R132H reductase activity. 0.18% of 70,000 active. inhibition, % at 10 µM. diaphorase/resazurin fluorescence, 60 min. O75874. AID 624101; in the data active means inhibition above about 34%; inconclusive means no clear call, values can overlap the other calls; inactive means below about 11%;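 further: 0% = DMSO and 100% = no enzyme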
GASC1 inh: inhibitors of human demethylase GASC-1 KDM4C. GST-KDM4C 2-372, H3K9me3 peptide, LANCE TR-FRET. 0.15% of 96,000 active. inhibition, % at 12.5 µM;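 active means mean replicate inhibition above about 25%, with at least 55% of replicates also reaching it, limit read from the data, passing the limit was not always enough; inconclusive means only one of those two conditions met; inactive means neither condition met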
Target sequence (Q9H3R0 2-372 limits assumed): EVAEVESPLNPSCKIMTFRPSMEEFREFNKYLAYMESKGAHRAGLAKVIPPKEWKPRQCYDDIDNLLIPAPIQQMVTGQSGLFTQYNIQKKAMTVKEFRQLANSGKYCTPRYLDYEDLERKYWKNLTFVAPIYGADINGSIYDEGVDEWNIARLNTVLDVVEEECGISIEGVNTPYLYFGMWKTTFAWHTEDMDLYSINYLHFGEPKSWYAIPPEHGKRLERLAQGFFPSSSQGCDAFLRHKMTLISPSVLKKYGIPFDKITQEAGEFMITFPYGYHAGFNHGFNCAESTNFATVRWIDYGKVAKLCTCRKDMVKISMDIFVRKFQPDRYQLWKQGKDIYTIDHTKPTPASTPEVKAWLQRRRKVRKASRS
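material = GST-tagged GASC-1 (JMJD2C) catalytic fragment, aa 2-372 | amount = enzyme final amount 10 nM | medium = HEPES buffer, pH 7.5, plus ascorbate | also added = H3K9me3 peptide substrate, Fe(II), 2-oxoglutarate | dosing = single dose | times = 30 min demethylation and 1 h detection at room temperature | detection = LANCE TR-FRET | read-out basis = Fall in 671/618 emission ratio as inhibition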
Pf Dd2 growth: blocks growth of Plasmodium falciparum Dd2 parasites. 2.3% of 94,000 active. P. falciparum Dd2 growth, SYBR Green, 72 h; stronger effect = lower value. activity change, % at 10 µM; in the data active means activity change below about -80%; inconclusive means no clear call, values can overlap the other calls
T cruzi growth-2: Trypanosoma cruzi proliferation inhibition | shares compounds with T cruzi growth-1 | T. cruzi beta-gal in NIH3T3, GalScreen luminescence, 90 h | inhibition, % at 8.35 µM | 72% of 5,600 active | AID 651739;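 active means mean replicate inhibition above about 95% and at least 55% of replicates individually reaching it, limit read from the data; inconclusive means only one of the two criteria is met; inactive means neither criterion is met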
T cruzi growth-3: blocks T. cruzi growth in NIH3T3 host cells; 21% of 5,600 active; inhibition, % at 2.09 µM; shares compounds with T cruzi growth-1; T. cruzi beta-gal in NIH3T3, GalScreen luminescence, 90 h;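 active means mean inhibition above about 95%, with at least 55% of replicates also reaching it, limit read from the data; inconclusive means meets just one of the two conditions; inactive means meets neither condition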;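 further: plate controls were neutral control median for no effect and positive control median for full effect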
NIH3T3 tox: kills mouse NIH/3T3 fibroblasts | shares compounds with T cruzi growth-1 | NIH/3T3 viability, CellTiter-Glo ATP luminescence, 90 h | cytotoxicity (signal decrease), % at 8.35 µM | 14% of 5,600 active | AID 651742;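 active means mean signal decrease across replicates above about 35% based on untreated-well scatter, with enough replicates individually passing, limit read from the data; inconclusive means no rule stated though some were filed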;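 further: 0% = median of neutral control wells and 100% = median of positive control wells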
3T3 cytotox 2: cytotoxicity in mouse NIH/3T3 fibroblasts | NIH/3T3 viability, CellTiter-Glo ATP luminescence, 90 h | 56% of 5,600 active | inhibition, % at 24.9 µM | shares compounds with T cruzi growth-1;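 active means mean loss of cell viability signal at or above a set limit, and enough replicates individually reaching it; inconclusive means meets only the mean limit or only the replicate share; inactive means meets neither condition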;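 further: 0% = median of neutral control wells and 100% = median of positive control wells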
An asterisk follows results filed as active; ? = inconclusive; . = no result given. Most compounds without a hit are left out; they make up all but 5.8% or so of the library.

SMILES	T cruzi growth-1	IDH1 R132H inh	GASC1 inh	Pf Dd2 growth	T cruzi growth-2	T cruzi growth-3	NIH3T3 tox	3T3 cytotox 2
CS(=O)(=O)N(CC(=O)Nc1cc(Cl)ccc1Cl)c1ccc(I)cc1	.	0	.	.	.	.	.	.
COc1cccc(S(=O)(=O)N(C)C[C@H]2Oc3ncc(C#CC(C)C)cc3C(=O)N([C@H](C)CO)C[C@H]2C)c1	74	.	1	-20	.	.	.	.
COc1ccc(NC(=O)N(C)C[C@H]2Oc3cc(-c4ccc(C)cc4)ccc3S(=O)(=O)N([C@@H](C)CO)C[C@@H]2C)cc1	126*	0	-1	-74	107*	60	-9	37*
COc1ccc(CN(C)C[C@@H]2OCCCC[C@@H](C)Oc3ccc(NC(=O)Nc4ccc(OC)cc4)cc3C(=O)N([C@H](C)CO)C[C@@H]2C)cc1	35	1	.	37	.	.	.	.
O=C(CCc1ccc(O)cc1)c1c(O)cc(O[C@@H]2O[C@H](CO)[C@@H](O)[C@H](O)[C@H]2O)cc1O	.	1	.	.	.	.	.	.
COc1cc([N+](=O)[O-])ccc1NC(=O)CSc1nc(C)cc(C(F)(F)F)n1	.	0	.	.	.	.	.	.
O=C(C[C@@H]1CC[C@H]2[C@@H](COC[C@@H](O)CN2Cc2ccc(Oc3ccccc3)cc2)O1)N1CCN(c2ccccc2)CC1	34	.	-2	-26	.	.	.	.
C[C@H](O)C#Cc1ccc([C@H]2[C@H]3CN(C(=O)c4ccncc4)CCCCN3[C@H]2CO)cc1	101*	.	1	17	-4	1	-9	11
COc1ccccc1NC(=O)N1CCCCN2[C@H](CO)[C@H](c3ccc(-c4cccc(C)c4)cc3)[C@@H]2C1	?	.	-1	-11	107*	103*	5	?
CCS(=O)(=O)N1CCCCN2[C@@H](CO)[C@H](c3ccc(-c4ccccc4F)cc3)[C@@H]2C1	?	.	0	-11	104*	51	17	42*
C[C@H](CO)N1C[C@H](C)[C@@H](CN(C)Cc2ccccn2)Oc2cc(C#CCN(C)C)ccc2S1(=O)=O	?	-1	1	-28	.	.	.	.
C[C@H]1CN([C@@H](C)CO)S(=O)(=O)c2ccc(-c3ccncc3)cc2O[C@@H]1CN(C)Cc1ccncc1	100*	.	0	-36	96*	97*	30	65*
CCCC#Cc1ccc2c(c1)O[C@@H](CN(C)C(=O)c1ccncc1)[C@H](C)CN([C@H](C)CO)S2(=O)=O	82	0	-1	-23	.	.	.	.
CC(C)c1ccccc1NC(=O)CN(C)S(=O)(=O)c1ccc(Br)cc1	.	0	.	.	.	.	.	.
N#C[C@H]1[C@@H](c2ccc(/C=C/c3ccccc3)cc2)[C@@H](CO)N1C(=O)C1CCCCC1	98*	.	-1	-25	96*	?	15	90*
CCCN1C[C@@H](C)[C@H](OC)CN(C)C(=O)c2cc(NC(=O)Nc3cccc(OC)c3)ccc2OC[C@H]1C	102*	0	.	.	110*	75	-2	54*
COc1cccc(CN2CCCCN3[C@@H](CO)[C@@H](c4ccc(C#Cc5cccnc5)cc4)[C@@H]3C2)c1	118*	.	0	-73	104*	?	27	104*
C[C@@H]1CN([C@@H](C)CO)C(=O)c2cccc(NC(=O)c3ccc(-c4nccs4)cc3)c2O[C@@H]1CN(C)Cc1ccc(C(F)(F)F)cc1	?	0	-3	-78	111*	102*	-56	7
C[C@@H]1CN([C@@H](C)CO)S(=O)(=O)c2ccc(C#Cc3ccncc3)cc2O[C@@H]1CN(C)S(=O)(=O)c1ccc(F)cc1	114*	3	-5	-83*	?	51	34*	44*
C[C@H](CO)N1C[C@H](C)[C@H](CN(C)Cc2ccccc2)Oc2c(NC(=O)c3cnccn3)cccc2C1=O	63	.	-2	-4	.	.	.	.
Cc1cccc(S(=O)(=O)N2CCCCN3[C@H](CO)[C@H](c4ccc(C#CC(C)C)cc4)[C@@H]3C2)c1	97*	.	-1	-35	98*	100*	37*	105*
COCC#Cc1ccc2c(c1)O[C@H](CN(C)S(=O)(=O)c1ccc(F)cc1)[C@@H](C)CN([C@H](C)CO)S2(=O)=O	75	-6	1	-30	.	.	.	.
C[C@H]1CN([C@@H](C)CO)C(=O)c2cccc(NC(=O)c3ccc(-c4nccs4)cc3)c2O[C@@H]1CN(C)Cc1ccc(C(F)(F)F)cc1	109*	-1	-2	-71	95	87	-4	84*
C[C@@H]1CCCCO[C@H](CN(C)S(=O)(=O)c2ccc(Cl)cc2)[C@@H](C)CN([C@@H](C)CO)C(=O)c2cc(NC(=O)Nc3ccc(C(F)(F)F)cc3)ccc2O1	?	.	3	-88*	106*	110*	28	34*
N#C[C@@H]1[C@H](c2ccc(-c3cccc(F)c3)cc2)[C@H](CO)N1C(=O)NC1CCCC1	97*	.	-1	-77	109*	104*	17	27
SMILES	T cruzi growth-1	IDH1 R132H inh	GASC1 inh	Pf Dd2 growth	T cruzi growth-2	T cruzi growth-3	NIH3T3 tox	3T3 cytotox 2
O=C(CC1(O)C(=O)N(Cc2cccc3ccccc23)c2ccccc21)c1ccccn1 (configuration not stated)	.	0	.	.	.	.	.	.
O=C(CN1CCOCC1)N1CCCCN2[C@H](CO)[C@H](c3ccc(C#Cc4ccccc4)cc3)[C@H]2C1	98*	.	0	-11	96*	25	11	67*
C[C@H]1CN([C@@H](C)CO)C(=O)c2cccc(NC(=O)Nc3ccc(C(F)(F)F)cc3)c2O[C@H]1CN(C)Cc1ccc(C(F)(F)F)cc1	94	.	-1	-8	.	.	.	.
C[C@H](CO)N1C[C@H](C)[C@H](CN(C)CC2CC2)Oc2ccc(NC(=O)Nc3ccc(C(F)(F)F)cc3)cc2CC1=O	29	.	-1	-76	.	.	.	.
CC(=O)NC[C@@H]1[C@@H](c2ccc(-c3ccccc3)cc2)[C@H](CO)N1C(=O)C1CC1	99*	.	0	4	4	-9	-7	-10
C[C@H](CO)N1C[C@H](C)[C@@H](CN(C)Cc2ccc(C(=O)Nc3ccccc3N)cc2)Oc2ccc(NC(=O)Nc3ccc(F)cc3)cc2C1=O	38	.	0	?	.	.	.	.
C[C@@H]1CN([C@H](C)CO)C(=O)c2cc(C#CCN(C)C)cnc2O[C@@H]1CN(C)Cc1ccc(C(=O)O)cc1	105*	1	7	-1	-7	3	-20	-5
Cc1cc(NC(=O)C(=O)NCCCN2CCOCC2)ccc1Br	.	0	.	.	.	.	.	.

Assay outcomes as filed in PubChem.
